# Reference: ChEMBL document CHEMBL1149321, “Synthesis, radiosynthesis, and biological evaluation of carbon-11 and iodine-123 labeled 2beta-carbomethoxy-3beta-[4'-((Z)-2-haloethenyl)phenyl]tropanes: candidate radioligands for in vivo imaging of the serotonin transporter” (J Med Chem, 2004)
# “And” between values parts separate entries of the source, which are not always exact repeats. Equal values may be shown once.
# Experiments:
# [1] = target: Sodium-dependent serotonin transporter (Homo sapiens, UniProt P31645); assay: biochemical; type: cell-based, kidney
# Sodium-dependent serotonin transporter, sequence (P31645 whole entry): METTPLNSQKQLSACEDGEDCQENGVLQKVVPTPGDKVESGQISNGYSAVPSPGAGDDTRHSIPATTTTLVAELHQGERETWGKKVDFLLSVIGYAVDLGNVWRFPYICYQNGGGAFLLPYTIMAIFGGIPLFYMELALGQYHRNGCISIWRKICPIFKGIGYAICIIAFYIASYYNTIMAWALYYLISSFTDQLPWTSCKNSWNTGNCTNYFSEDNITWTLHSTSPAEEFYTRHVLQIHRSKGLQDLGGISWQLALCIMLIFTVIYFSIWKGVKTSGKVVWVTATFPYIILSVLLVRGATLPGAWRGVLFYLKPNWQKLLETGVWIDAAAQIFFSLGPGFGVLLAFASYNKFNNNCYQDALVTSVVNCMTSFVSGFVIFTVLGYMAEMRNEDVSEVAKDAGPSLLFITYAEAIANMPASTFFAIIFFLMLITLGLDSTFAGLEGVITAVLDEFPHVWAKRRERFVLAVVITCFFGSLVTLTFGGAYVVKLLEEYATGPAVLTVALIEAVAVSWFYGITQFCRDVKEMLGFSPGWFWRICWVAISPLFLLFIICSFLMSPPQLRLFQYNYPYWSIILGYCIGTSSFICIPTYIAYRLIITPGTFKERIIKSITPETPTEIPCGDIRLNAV
# [2] = target: T1, Sodium-dependent dopamine transporter (Homo sapiens, UniProt Q01959); assay: In vitro binding affinity against human dopamine transporter in dog kidney cell line by using [125I]RTI-55 as radioligand; type: cell-based
# T1 sequence (Q01959 whole entry): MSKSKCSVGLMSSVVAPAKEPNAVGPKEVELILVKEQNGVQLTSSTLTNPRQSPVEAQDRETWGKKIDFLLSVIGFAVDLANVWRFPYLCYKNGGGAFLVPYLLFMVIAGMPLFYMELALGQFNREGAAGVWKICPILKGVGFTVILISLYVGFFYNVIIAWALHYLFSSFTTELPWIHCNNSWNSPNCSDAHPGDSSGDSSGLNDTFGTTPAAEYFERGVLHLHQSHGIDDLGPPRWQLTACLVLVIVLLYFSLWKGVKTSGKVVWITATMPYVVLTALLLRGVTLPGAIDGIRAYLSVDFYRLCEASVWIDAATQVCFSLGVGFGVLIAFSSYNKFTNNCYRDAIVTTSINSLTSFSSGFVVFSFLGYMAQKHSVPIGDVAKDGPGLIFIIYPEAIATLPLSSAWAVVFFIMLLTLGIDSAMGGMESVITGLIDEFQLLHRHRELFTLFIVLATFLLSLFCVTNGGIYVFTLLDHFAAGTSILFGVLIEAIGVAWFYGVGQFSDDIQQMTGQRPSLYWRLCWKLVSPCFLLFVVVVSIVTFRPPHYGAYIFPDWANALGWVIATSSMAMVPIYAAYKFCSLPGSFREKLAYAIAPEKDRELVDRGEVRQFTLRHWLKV
# In short: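 Membranes of MDCK cells stably expressing hDAT, grown in DMEM/10% FBS/geneticin. […] Competitor 12 concentrations 10⁻¹³–10⁻⁵ M in triplicate; GF/B filtration, gamma counting; Ki as geometric mean of ≥3 assays.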
# [3] = target: T2, Sodium-dependent noradrenaline transporter (Homo sapiens, UniProt P23975); assay: In vitro binding affinity against human norepinephrine transporter in human embryonic kidney cell line by using [125I]-RTI-55 radioligand; type: cell-based
# T2 sequence (P23975 whole entry): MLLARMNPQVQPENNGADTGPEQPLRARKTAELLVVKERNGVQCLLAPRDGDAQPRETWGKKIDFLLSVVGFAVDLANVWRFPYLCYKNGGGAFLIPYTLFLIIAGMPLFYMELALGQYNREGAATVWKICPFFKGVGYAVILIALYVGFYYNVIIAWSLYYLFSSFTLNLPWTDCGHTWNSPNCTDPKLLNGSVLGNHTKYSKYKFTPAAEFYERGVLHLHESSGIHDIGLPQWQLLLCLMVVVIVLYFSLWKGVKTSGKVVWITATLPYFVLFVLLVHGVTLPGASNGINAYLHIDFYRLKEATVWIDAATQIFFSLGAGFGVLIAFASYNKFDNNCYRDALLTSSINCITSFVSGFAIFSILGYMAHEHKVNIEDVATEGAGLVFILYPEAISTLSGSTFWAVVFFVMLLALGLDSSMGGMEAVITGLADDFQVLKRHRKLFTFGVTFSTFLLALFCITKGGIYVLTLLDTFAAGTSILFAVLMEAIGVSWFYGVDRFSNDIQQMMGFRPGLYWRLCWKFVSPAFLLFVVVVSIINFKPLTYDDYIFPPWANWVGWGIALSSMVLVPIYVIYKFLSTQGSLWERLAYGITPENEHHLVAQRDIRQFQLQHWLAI
# [4] = target: T2, Sodium-dependent noradrenaline transporter; assay: In vitro binding affinity against human norepinephrine transporter in human embryonic kidney cell line using [125I]RTI-55 as radioligand; type: cell-based
# [5] = target: T1, Sodium-dependent dopamine transporter; assay: In vitro binding affinity against human dopamine transporter in dog kidney cell line using [125I]RTI-55 as radioligand; type: cell-based
# [6] = target: T2, Sodium-dependent noradrenaline transporter; assay: In vitro binding affinity against human norepinephrine transporter in human embryonic kidney cell line by using [3H]-[…] radioligand; type: cell-based
# [7] = target: T1, Sodium-dependent dopamine transporter; assay: In vitro binding affinity against human dopamine transporter in dog kidney cell line by using [3H]WIN-35428 as the radiotracer; type: cell-based
SMILES,Ki [1],Ki [2],Ki [3],Ki [4],Ki [5],Ki ([5]; kidney),Ki [6],Ki [7]
COC(=O)C1C(c2ccc(/C=C\Br)cc2)CC2CCC1N2C (centres undefined),0.08 nM,3.1 nM,111 nM,,,,,
COC(=O)C1C2CCC(CC1c1ccc(/C=C\I)cc1)N2 (centres undefined),0.05 nM and 0.04 nM (2×),3.5 nM,,24 nM,15 nM,15 nM,,
COC(=O)C1C(c2ccc(/C=C\I)cc2)CC2CCC1N2C (centres undefined),0.11 nM,22 nM,450 nM,,,,,
COC(=O)C1C2CCC(CC1c1ccc(/C=C\Br)cc1)N2 (centres undefined),0.04 nM,3.9 nM,2.5 nM,,,,,
COC(=O)C1C2CCC(CC1c1ccc(I)cc1)N2 (centres undefined),0.36 nM,0.69 nM,,,,,7.5 nM,
COC(=O)C1C2CCC(CC1c1ccc(C=C(Br)Br)cc1)N2 (centres undefined),0.08 nM,5.6 nM,5.6 nM,,,,,
COC(=O)[C@@H]1C2CC[C@H](C[C@@H]1c1ccc(I)cc1)N2C,4.2 nM,1.3 nM,,,,,36 nM,
COC(=O)C1C(c2ccc(C=C(Br)Br)cc2)CC2CCC1N2C (centres undefined),1.35 nM,6.73 nM,161 nM,,,,,
CN1C2CCC1C(C(=O)Oc1ccccc1)C(c1ccc(Cl)cc1)C2 (centres undefined),390 nM,,,,,,242 nM,5.25 nM
